Most compounds without a hit are left out; they make up all but 2.8% or so of the library.
DENV2 CPE – inhibitors of DENV2 cytopathic effect; actives 1.7% (n = 350,000); DENV2-infected cells, cytopathic effect rescue, plate reader; CPE inhibition, % at 9.99 µM; in the data active = CPE inhibition above about 20%, passing the limit was not always enough; tested in BHK-21 cells
E-selectin induc – induces E-selectin expression in human endothelial cells; P16581; HUVEC E-selectin immunofluorescence imaging; normalized: neutral wells 0, TNF-alpha wells 100; activation, % at 7.58 µM; actives 0.37% (n = 260,000); AID 686992;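 active = mean E-selectin-positive cell signal at least 10% of the positive control, reached in at least 60% of replicates, without over 20% cell loss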
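Test system – human umbilical vein endothelial cells (HUVEC), E-selectin induction · Input – 3,000 HUVEC seeded per well · Buffer or medium – EGM-2, gelatin · Compound dosing – single-point compound dose · Detection – immunofluorescence imaging · Measure – percent E-selectin-positive cells · Controls – TNF-alpha high, DMSO low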
SIRT5 block – inhibitors of human sirtuin-5 desuccinylase; Purified SirT5, succinyl-peptide AMC, trypsin-coupled fluorescence; inhibition, % at 15 µM; AID 652115; actives 1.1% (n = 330,000); in the data active = inhibition above about 15%
Target sequence (Q9NXA8 whole entry, looked up): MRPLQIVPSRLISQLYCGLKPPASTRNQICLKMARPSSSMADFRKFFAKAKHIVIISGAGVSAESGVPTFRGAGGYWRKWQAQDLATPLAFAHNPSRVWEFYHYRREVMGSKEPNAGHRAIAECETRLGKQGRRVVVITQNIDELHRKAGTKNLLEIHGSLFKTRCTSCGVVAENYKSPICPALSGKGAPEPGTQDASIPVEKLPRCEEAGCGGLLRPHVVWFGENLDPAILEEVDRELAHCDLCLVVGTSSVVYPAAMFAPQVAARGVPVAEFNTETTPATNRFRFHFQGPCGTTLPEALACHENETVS
Large screens that a line does not name were inactive.

CCC(=O)N(C)C[C@H]1Oc2cc(-c3ccc(C#N)cc3)ccc2S(=O)(=O)N([C@@H](C)CO)C[C@H]1C	none
CCOC(=O)[C@H](Cc1c[nH]c2ccccc12)NC(=O)CN=[N+]=[N-]	none (no result: E-selectin induc)
C[C@@H]1CN([C@H](C)CO)C(=O)c2cc(C3=CCCCC3)cnc2O[C@@H]1CN(C)C(=O)Nc1ccc(F)cc1	DENV2 CPE 34
O=C(N[C@@H]1CC[C@H](CCNC(=O)C2CCCCC2)O[C@@H]1CO)c1ccccn1	DENV2 CPE 149
COc1ccc(C(=O)CC(=O)C(=O)Nc2cccc([N+](=O)[O-])c2C)cc1	DENV2 CPE 30
Cc1ccc(NC(=O)c2ccc3c(c2)OCO3)cc1Cl	DENV2 CPE 22 (no result: E-selectin induc)
CCN(CCNC(=O)C1CCC(=O)N1Cc1ccc(C)cc1)c1ccccc1 (centres undefined)	none
Cc1ccc(C)c(C(=O)CCC(=O)N2CCN(c3cccc(C(F)(F)F)c3)CC2)c1	none
C[C@H](CO)N1C[C@H](C)[C@@H](CN(C)C(=O)c2ccc3c(c2)OCO3)Oc2ncc(C3=CCCCC3)cc2C1=O	none
COC(=O)/C=C1\N/C(=N\c2nc(C)cc(C)n2)N(c2ccc(C)cc2)C1=O	E-selectin induc 466
Cc1noc(C)c1NC(=O)Nc1ccc2c(c1)CC(=O)N([C@H](C)CO)C[C@H](C)[C@H](CN(C)S(=O)(=O)c1ccccc1)O2	E-selectin induc 47
CC#CCN1C=C(C(=O)OCC)C(C)N(Cc2ccc(Br)cc2)S1(=O)=O (centres undefined)	none
Cc1noc(C)c1S(=O)(=O)Nc1ccc2c(c1)CC(=O)N([C@H](C)CO)C[C@H](C)[C@H](CN(C)Cc1ccncc1)O2	SIRT5 block 19.5 (no result: E-selectin induc)
CC(C)CC#Cc1ccc2c(c1)O[C@@H](CN(C)C(=O)Cc1ccccc1)[C@H](C)CN([C@@H](C)CO)S2(=O)=O	none
CC=Cc1ccc2n(c1=O)C[C@@H]1[C@@H](CO)[C@H](C(=O)NCCc3ccncc3)[C@H]2N1CCC(F)(F)F (mixture of isomers)	none (no result: DENV2 CPE, SIRT5 block)
CC(C)NC(=O)N(C)C[C@H]1OCCCC[C@H](C)Oc2ccc(NS(=O)(=O)c3cn(C)cn3)cc2C(=O)N([C@@H](C)CO)C[C@@H]1C	none (no result: E-selectin induc)
CCN(C[C@H]1[C@H](c2ccccc2)[C@@H](CO)N1C(C)=O)C(=O)NC(C)C	none
C[C@@H]1CN([C@@H](C)CO)C(=O)Cc2cc(NC(=O)Nc3ccc(C(F)(F)F)cc3)ccc2O[C@@H]1CN(C)S(=O)(=O)c1ccc(F)cc1	none (no result: DENV2 CPE, SIRT5 block)
C[C@@H]1CN([C@@H](C)CO)C(=O)Cc2cc(NC(=O)Nc3ccc(F)cc3)ccc2O[C@H]1CN(C)S(=O)(=O)c1ccccc1	none
Cc1c(C(=O)NCc2ccccn2)sc2nc(-c3ccccc3)cn12	none (no result: E-selectin induc)
CN1[C@@H]2Cn3c(ccc(-c4ccccc4)c3=O)[C@H]1[C@@H](C(=O)NCC1CC1)[C@@H]2CO	none
CCCNC(=O)N(C)C[C@H]1Oc2cc(C#CC(C)C)ccc2S(=O)(=O)N([C@H](C)CO)C[C@@H]1C	SIRT5 block 19
COc1ccc(OC)c(S(=O)(=O)Nc2cc3c4c(c2)CCN4C(=O)CC3)c1	none
Nc1ccc(S(=O)(=O)c2ccc(N)c(N)c2)cc1	none (no result: E-selectin induc)
C[C@@H]1CN([C@@H](C)CO)C(=O)Cc2cc(NS(C)(=O)=O)ccc2O[C@H]1CN(C)Cc1ccccc1	none
CC(Oc1ccccc1)C(=O)Nc1nnc(C2CCCCC2)s1 (centres undefined)	SIRT5 block 22.0 (no result: E-selectin induc)
CCCCCCCCCCCCCCCC[n+]1cccc2ccccc21	none (no result: E-selectin induc)
CCc1cc2c(cc3c(=O)n(CC(=O)NCCCN4CC(C)CC(C)C4)ncn32)s1 (centres undefined)	DENV2 CPE 64
Cc1noc(C)c1NC(=O)Nc1ccc2c(c1)CC(=O)N([C@@H](C)CO)C[C@@H](C)[C@@H](CN(C)S(=O)(=O)c1cccs1)O2	DENV2 CPE 36
CO[C@H]1CN(C)C(=O)c2cc(NS(C)(=O)=O)ccc2OC[C@@H](C)N(CC2CCCCC2)C[C@H]1C	none
O=C(Cc1ccc2c(c1)OCO2)NN=Cc1ccc([N+](=O)[O-])o1	DENV2 CPE 61
C[C@@H]1CN([C@@H](C)CO)C(=O)c2cccc(NC(=O)C3CCOCC3)c2O[C@@H]1CN(C)S(=O)(=O)c1ccccc1	none
